A selection: hits, their analogues and other compounds. The true share with any hit is near 5.8%.
KDM4C inh = inhibitors of GASC-1 (KDM4C) histone demethylase, primary screen, biochemical, single concentration HTS; inhibition, % at 12.5 µM; AID 720574, 2013; GST-KDM4C 2-372, H3K9me3 peptide, LANCE TR-FRET; 0.15% of 96,000 active; Lysine-specific demethylase 4C (Homo sapiens), Q9H3R0;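 active means mean replicate inhibition above about 25%, with at least 55% of replicates also reaching it, limit read from the data, passing the limit was not always enough; inconclusive means only one of those two conditions met; inactive means neither condition met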
Target sequence (Q9H3R0 2-372 limits assumed): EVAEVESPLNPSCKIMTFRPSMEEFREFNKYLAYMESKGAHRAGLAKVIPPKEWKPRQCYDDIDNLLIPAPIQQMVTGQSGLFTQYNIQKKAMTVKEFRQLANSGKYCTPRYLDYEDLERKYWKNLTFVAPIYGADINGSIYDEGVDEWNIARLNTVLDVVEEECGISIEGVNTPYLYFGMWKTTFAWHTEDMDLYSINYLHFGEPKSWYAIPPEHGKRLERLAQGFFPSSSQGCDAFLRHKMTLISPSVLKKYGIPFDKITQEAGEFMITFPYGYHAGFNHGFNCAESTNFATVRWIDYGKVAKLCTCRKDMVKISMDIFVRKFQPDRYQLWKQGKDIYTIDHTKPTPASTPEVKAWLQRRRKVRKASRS
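Test system – GST-tagged GASC-1 (JMJD2C) catalytic fragment, aa 2-372 · Medium – HEPES buffer, pH 7.5, plus ascorbate · Reagent – H3K9me3 peptide with Fe(II)/2OG · Compound – one test concentration per compound · Timing – 30 min reaction, 60 min detection, RT · Technique – TR-FRET with Eu antibody and ULight streptavidin, EDTA stop · Read-out basis – inhibition from TR-FRET ratio decrease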
Pf Dd2 growth = P. falciparum Dd2 growth inhibitors, primary screen, SYBR Green fluorescence, single dose replicates. AID 1159554, 2015. 2.3% of 94,000 active. activity change, % at 10 µM. 72 h; stronger effect = lower value; in the data active means activity change below about -80%; inconclusive means no clear call, values can overlap the other calls
IDH1 mut inh = inhibitors of IDH1 R132H reductase, primary screen, biochemical, plate reader, single point; Isocitrate dehydrogenase [NADP] cytoplasmic (Homo sapiens), O75874; diaphorase/resazurin fluorescence, 60 min; inhibition, % at 10 µM; 0.18% of 70,000 active; in the data active means inhibition above about 34%; inconclusive means no clear call, values can overlap the other calls; inactive means below about 11%;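 further: 0% = DMSO and 100% = no enzyme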
T cruzi growth-1 = T. cruzi intracellular proliferation inhibitors, primary screen, cell-based, beta-gal Tulahuen parasites, NIH3T3 host, luminescence; T. cruzi beta-gal in NIH3T3, GalScreen luminescence, 90 h; inhibition, % at 8.34 µM; 5.9% of 77,000 active;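 active means mean inhibition above about 93%, with at least 55% of replicates each passing it, limit read from the data, passing the limit was not always enough; inconclusive means only one of those two conditions holds; inactive means neither condition holds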
T cruzi growth-2 = T. cruzi intracellular proliferation inhibitors, confirmation, cell-based, NIH3T3 host, beta-gal parasite, luminescence, cherry-pick. shares compounds with T cruzi growth-1. T. cruzi beta-gal in NIH3T3, GalScreen luminescence, 90 h. inhibition, % at 8.35 µM. 72% of 5,600 active. AID 651739, 2012;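 active means mean replicate inhibition above about 95% and at least 55% of replicates individually reaching it, limit read from the data; inconclusive means only one of the two criteria is met; inactive means neither criterion is met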
T cruzi growth-3 = inhibitors of intracellular T. cruzi replication, confirmation, NIH3T3 host cells, beta-gal parasites, cherry-pick, set 2 | shares compounds with T cruzi growth-1 | T. cruzi beta-gal in NIH3T3, GalScreen luminescence, 90 h | inhibition, % at 2.09 µM | 21% of 5,600 active | AID 651740, 2012;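 active means mean inhibition above about 95%, with at least 55% of replicates also reaching it, limit read from the data; inconclusive means meets just one of the two conditions; inactive means meets neither condition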;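 further: plate controls were neutral control median for no effect and positive control median for full effect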
3T3 cytotox = cytotoxicity in mouse NIH/3T3 fibroblasts, confirmation, cytotoxicity control for T. cruzi proliferation inhibitor project, cell-based, cherry-pick, single point; shares compounds with T cruzi growth-1; NIH/3T3 viability, CellTiter-Glo ATP luminescence, 90 h; cytotoxicity (signal decrease), % at 8.35 µM; 14% of 5,600 active;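 active means mean signal decrease across replicates above about 35% based on untreated-well scatter, with enough replicates individually passing, limit read from the data; inconclusive means no rule stated though some were filed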;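 further: 0% = median of neutral control wells and 100% = median of positive control wells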
3T3 cytotox 2 = NIH/3T3 fibroblast cytotoxicity, confirmation, cytotoxicity control, cell-based, cherry-pick, single point, set 2; shares compounds with T cruzi growth-1; NIH/3T3 viability, CellTiter-Glo ATP luminescence, 90 h; inhibition, % at 24.9 µM; 56% of 5,600 active;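 active means mean loss of cell viability signal at or above a set limit, and enough replicates individually reaching it; inconclusive means meets only the mean limit or only the replicate share; inactive means meets neither condition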;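 further: 0% = median of neutral control wells and 100% = median of positive control wells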
Numbers without * were called inactive; ? = inconclusive; / = no result given.

SMILES | KDM4C inh | Pf Dd2 growth | IDH1 mut inh | T cruzi growth-1 | T cruzi growth-2 | T cruzi growth-3 | 3T3 cytotox | 3T3 cytotox 2
OC[C@H]1[C@@H](c2ccc(C#CC3(O)CCCC3)cc2)[C@@H]2CN(Cc3cncnc3)CCCCN12 | -0.5 | 3.6 | / | 21.5 | / | / | / | /
CC(C)CC#Cc1ccc2c(c1)O[C@H](CN(C)C(=O)C1CCC1)[C@@H](C)CN([C@H](C)CO)S2(=O)=O | -0.8 | -45.7 | / | 93.4 | / | / | / | /
COCC#Cc1ccc2c(c1)O[C@@H](CN(C)Cc1ccncc1)[C@H](C)CN([C@H](C)CO)S2(=O)=O | 5.6 | -4.1 | -2.6 | 109.2* | 99.9* | 91.4 | 11.5 | 63.0*
Cc1ccc(S(=O)(=O)Nc2ccc3c(c2)C(=O)N([C@H](C)CO)C[C@@H](C)[C@@H](CN(C)C(=O)Nc2cccc4ccccc24)OCCCC[C@@H](C)O3)cc1 | -2.2 | -86.1* | 0.3 | 108.4* | 101.9* | 101.9* | 13.0 | 5.0
CNC[C@@H]1Oc2cc(C#Cc3ccncc3)ccc2S(=O)(=O)N([C@@H](C)CO)C[C@@H]1C | 5.0 | -32.1 | 9.9 | / | / | / | / | /
COc1ccc(CNC(=O)c2cc3c(c(-c4cccc(-c5cccc(C#N)c5)c4)n2)[C@@H](CCO)N([S@](=O)C(C)(C)C)C3)cc1 | -7.0 | -72.9 | 0.0 | ? | 106.9* | 100.0* | 19.3 | 45.0*
COc1ccc(NC(=O)Nc2ccc3c(c2)C(=O)N([C@@H](C)CO)C[C@@H](C)[C@@H](CN(C)C(=O)Nc2ccc4c(c2)OCO4)O3)cc1 | -0.7 | -4.0 | 0.0 | 16.3 | / | / | / | /
C[C@H](CO)N1C[C@H](C)[C@H](CN(C)Cc2ccc(C(F)(F)F)cc2)OCCCC[C@H](C)Oc2ccc(NC(=O)C3CCCCC3)cc2C1=O | -0.4 | -12.7 | 0.7 | 98.9* | ? | 111.5* | -22.6 | 54.9*
C[C@H](CO)N1C[C@H](C)[C@@H](CN(C)S(=O)(=O)c2ccc(F)cc2)Oc2c(NC(=O)Nc3ccc(C(F)(F)F)cc3)cccc2C1=O | -1.2 | 11.5 | -1.3 | / | / | / | / | /
Cc1noc(C)c1S(=O)(=O)N(C)C[C@H]1OCCCC[C@H](C)Oc2ccc(NC(=O)Nc3ccccc3)cc2C(=O)N([C@H](C)CO)C[C@@H]1C | -1.8 | -4.4 | / | / | / | / | / | /
C[C@@H]1CN([C@@H](C)CO)C(=O)c2cc(NC(=O)c3ccccc3)ccc2O[C@@H](C)CCCCO[C@H]1CN(C)C(=O)CCCN(C)C | -2.0 | 1.7 | -0.6 | 47.0 | / | / | / | /
O=C(NCC[C@@H]1CC[C@@H](NS(=O)(=O)c2cccc(Cl)c2)[C@@H](CO)O1)c1cnccn1 | -0.1 | 13.7 | 0.2 | -31.2 | / | / | / | /
CCCNC(=O)N1C[C@H](C)[C@H](OC)CN(C)C(=O)c2ccc(NS(=O)(=O)CC(F)(F)F)cc2OC[C@H]1C | -0.5 | 0.4 | -0.1 | 29.1 | / | / | / | /
C[C@H](CO)N1C[C@H](C)[C@@H](CN(C)C(=O)c2cnccn2)Oc2cc(Br)ccc2S1(=O)=O | -0.3 | 17.9 | 0.1 | -3.3 | / | / | / | /
C[C@@H]1CN([C@@H](C)CO)S(=O)(=O)c2ccc(C#CCN(C)C)cc2O[C@H]1CN(C)Cc1ccc2c(c1)OCO2 | 0.6 | -44.1 | 0.1 | 111.3* | 102.3* | 93.9 | 44.8* | 104.1*
COc1ccc2c3c(n(C)c2c1)[C@@H](CO)NCC31CCN(Cc2ccc(Cl)cc2)CC1 | / | 0.1 | / | / | / | / | / | /
COc1ccc(NC(=O)N(C)C[C@@H]2Oc3ccc(NC(=O)Nc4ccccc4)cc3C(=O)N([C@H](C)CO)C[C@@H]2C)cc1 | -2.3 | -33.5 | 0.6 | -29.0 | / | / | / | /

Bioassay records as filed in PubChem.
